Screening results: PubChem, several laboratories
The list is not random: actives were taken first. Their share in the collection is about 3.8%.
RAM network inh: blocks the yeast RAM network | S. cerevisiae dse1pr::URA3 reporter, 5-FOA growth OD615, 2 d; analog-sensitive cbk1-as2 kinase mutant strain | 1.8% of 190,000 active | inhibition, % at 50 µM | AID 868;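 active = inhibition above a set limit, 3 SD over mean compound inhibition, cut at about 8.4% in these data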;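 also: inhibition rescues growth on 5-FOA so higher OD means more RAM inhibition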
Measles CPE: protection of cells from measles virus; Measles virus-infected cells, CPE protection, absorbance; protection (pct of control), % at 4 µM; 1.5% of 140,000 active; AID 841; in the data active = protection mostly above about 24%, no sharp cut-off; inactive = mostly below about 26%
BB579 growth dn: yeast BB579 growth reduction in restrictive medium. S. cerevisiae BB579 growth, OD615, 48 h. inhibition, % at 10 µM. 0.51% of 140,000 active. AID 804;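 active = inhibition above a set limit, 3 SD over the mean compound inhibition, cut at about 44% in these data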
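System: DeaD yeast strain BB579; buffer or medium: CSMM-D dextrose restrictive medium; technique: OD at 615 nm; schedule: 4 h cell preincubation, 48 h compound exposure, 30 °C humidified; doses: single 10 µM dose; controls: amphotericin B 10 µg/mL, positive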
Yeast life ext: yeast lifespan extension; inhibition of the nicotinamide effect, % at 10 µM; 0.68% of 130,000 active; S. cerevisiae growth with nicotinamide, OD615; deaD strain in restrictive glucose medium;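 active = inhibition above a set limit, placed 3 SD over the median of all compounds, cut at about 26% in these data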
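Assay system: engineered S. cerevisiae DeaD replicative-lifespan strain, galactose-grown log-phase cells; medium: restrictive CSMM-D dextrose medium; also added: nicotinamide, 1.5 mM, co-present with compound; schedule: 48 h compound exposure at 30 °C, humidified; detection: absorbance at 615 nm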
A number is an active result; - = inactive; . = no result given.

SMILES	RAM network inh	Measles CPE	BB579 growth dn	Yeast life ext
Cc1ccc2c(c1)c(Sc1ccccc1)c(CC(=O)O)n2C	-	-	-	27
COc1ccc(N2C(=O)CCC(C(=O)N3CCN(c4ccccn4)CC3)C2c2ccc(F)cc2)cc1 (stereo not drawn)	-	.	.	.
CCOCc1c(C(=O)NC2CCCCCC2)oc2ccccc12	-	.	.	.
NC(=O)CC1(CC(=O)O)CCCCC1	-	68	-	-
CCn1c2ccccc2c2cc(NC(=O)c3cc(OC)cc(OC)c3)ccc21	8.6	-	-	-
Cc1[nH]oc(=O)c1N=Nc1ccccc1	-	-	-	32
COc1cccc(-c2cc(C(=O)Nc3ccccc3SC)no2)c1	-	-	-	-
Cc1cc2cc(CNC(=O)c3ccc(S(=O)(=O)N4CCCCC4)cc3)ccc2[nH]1	-	35	-	-
CCCCC(=O)Nc1ccc(C(=O)N(CC)c2ccccc2C)cc1	-	.	.	.
O=C(N/N=C\C=C\c1ccc2c(c1)OCO2)c1ccc(F)cc1	-	.	.	.
COc1ccc(C(=O)NC2CCN(C(=O)Nc3ccccc3Cl)CC2)cc1	-	.	.	.
O=C(Nc1nnc(-c2ccc(F)cc2)o1)c1cc(Cl)sc1Cl	-	-	66.1	-
O=C(NCc1ccco1)C1CCCN1C(=O)Nc1ccccc1Cl (stereo not drawn)	-	.	.	.
O=C(OCC(=O)N1CCCC1=O)C1COc2ccccc2O1 (stereo not drawn)	-	.	.	.
CCOc1ccc(NC(=O)C(C)NS(=O)(=O)c2ccc(NC(C)=O)cc2)cc1 (stereo not drawn)	-	.	.	.
Cc1cc(O)c(/C=N/OCc2ccc(Cl)cc2Cl)c(=O)o1	-	.	.	.
NS(=O)(=O)c1ccc(NC(=O)CSc2nnc(COc3ccccc3Cl)n2C2CC2)cc1	9.5	-	-	-
Cc1ccc(C(=O)O/N=C/c2c(C(F)(F)F)nn(C)c2Sc2ccc(Cl)cc2)cc1	9.6	-	-	-
Cc1ccc(Cl)c(OC(=O)c2nn(C(C)C)c(=O)c3ccccc23)c1	10	-	-	-
O=C(O)CC(NC(=O)C12CC3CC(CC(C3)C1)C2)c1ccc(OC2CCCC2)cc1 (stereo not drawn)	-	.	.	.
Cc1ccc(/C=C(\CCC(=O)O)c2nc3ccccc3s2)cc1[N+](=O)[O-]	10.0	-	-	-
COc1ccc(Cc2nnc(SCC(=O)N3CCCCC3)o2)cc1	-	.	.	.
O=C(O)C1CCCN1C(=O)Nc1ccc(Cl)cc1 (stereo not drawn)	-	26	-	-
COCCn1c(SCC(=O)Nc2nnc(C)s2)nnc1-c1ccco1	-	.	.	.
O=C(O)c1nn(CCOc2cccc(Cl)c2)c(=O)c2ccccc12	8.8	.	.	.
SMILES	RAM network inh	Measles CPE	BB579 growth dn	Yeast life ext
CCN(c1ccccc1)S(=O)(=O)c1ccc(Cl)nc1	-	.	.	.
Clc1cccc(Cl)c1Cn1cnc2c(N3CCCCCC3)ncnc21	-	33	-	-
CCOC(=O)c1cnc2c(c(C)nn2CC)c1NCCN1CCOCC1	-	.	.	.
COc1ccc(-c2nc(C(F)(F)F)c(OC)o2)cc1OC	-	-	-	-
O=C(COC(=O)CCCNC(=O)c1ccc(Cl)cc1)Nc1ccc(Br)cc1	-	111.9	-	-
COc1ccc(C2C3=C(CC(C)(C)CC3=O)Nc3c2c(=O)[nH]c(=O)n3Cc2ccccc2)cc1 (stereo not drawn)	9.5	-	-	-
S=c1sc2c(N3CCN(Cc4ccccc4)CC3)ncnc2n1-c1ccccc1	-	-	-	-
CCOc1ccc2c(C)cc(=O)oc2c1OCC	-	-	-	-
Cc1cc(C)nc(N/N=C2/CCCC/C2=C\c2ccccc2)n1	-	.	.	.
O=C(Nc1ccc2c(c1)OCO2)c1ccc(N2CCCC2)c([N+](=O)[O-])c1	-	-	-	-
O=C(NCc1ccc2c(c1)OCO2)c1ccc(NS(=O)(=O)c2ccc3c(c2)OCCO3)cc1	8.5	-	-	-
COc1ccc(C(=O)N/N=C(\CCC(=O)O)c2ccc(C(C)(C)C)cc2)cc1OC	-	.	.	.
CC(=O)c1c(C(C)=O)c(C)n(C(c2ccccc2)c2ccccc2)c1C	-	.	.	.
CC1CCCCN1CCCNC(=O)c1cc(Br)c(Br)[nH]1 (stereo not drawn)	-	.	.	.
COc1cc(NC(=O)Cc2ccccc2)ccc1NC(=O)c1ccco1	-	64	-	-
COC(=O)c1ccc2c(=O)n(Cc3ccco3)c(SCC(=O)Nc3ccc(C)c(Cl)c3)nc2c1	-	-	-	-
CC(c1ccco1)N(C(=O)c1ccccc1NS(=O)(=O)c1cccc([N+](=O)[O-])c1)c1ccccn1 (stereo not drawn)	-	-	-	34
CC1(C)COC2(OC1)C(=O)Nc1ccccc12	-	.	.	.
CCOC(=O)c1c(NC(=O)c2cccs2)sc(CC)c1-c1cccs1	10	-	-	-
Cc1c(C#N)c(NC(=O)CCl)n(Cc2cccs2)c1C	-	.	.	.
O=S(=O)(NCc1ccccc1)c1ccc(S(=O)(=O)N(Cc2cccs2)CC2CCCO2)cc1 (stereo not drawn)	8.9	-	-	-
COc1ccc(C2C3=C(CCCC3=O)Nc3nc(SCc4ccc(C(=O)O)cc4)nn32)cc1OC (stereo not drawn)	8.8	31.4	-	-
O=c1cc(/C=C/c2c(F)cccc2Cl)[nH]c2ccccc12	-	-	-	-
COc1ccc(/C=N/N2C(=O)C3C4C=CC(CC4)C3C2=O)c(OC)c1 (stereo not drawn)	-	.	.	.
Cc1cccc(NC(=S)NCC(C)CSc2ccc(Cl)cc2)c1 (stereo not drawn)	8.9	.	.	.
SMILES	RAM network inh	Measles CPE	BB579 growth dn	Yeast life ext
CC1CCN(c2nc3ccccc3nc2C(C#N)C(=O)OC2CCCCC2)CC1 (stereo not drawn)	-	-	-	-
CC(C)(C)NC(=O)NC(=O)COC(=O)c1cccc(S(=O)(=O)N2CCCCC2)c1	-	-	-	-
CCN(CC1COc2ccccc2O1)S(=O)(=O)c1ccc(C)cc1 (stereo not drawn)	-	-	-	-
COc1cc(OC)c(C(=O)OCC(=O)NCCc2ccccc2)cc1OC	-	.	.	.
CC(c1ccco1)N(C(=O)c1ccccc1NS(=O)(=O)c1ccc(Cl)cc1)c1ccccn1 (stereo not drawn)	-	-	-	-
Cc1ccc(Cc2cnc(N3C(=N)SC(C)C3=O)s2)cc1 (stereo not drawn)	-	.	.	.
Cc1ccc(NC(=O)Nc2nc(-c3ccc(C)s3)cs2)cc1	-	-	-	87
Cc1ccc(Cl)cc1NC(=S)N(CCCN1CCOCC1)Cc1ccco1	-	.	.	.
CCOC(=O)C1=Nc2ccccc2C1=[N+]=[N-]	-	-	99.6	-
CSc1nc(NCC(C)C)nc(N2CCOCC2)n1	-	35.8	-	-
CCOC(=O)c1ccc(N=C2SC(C(=O)NCCc3ccccc3)CC(=O)N2C)cc1 (stereo not drawn)	9.5	.	.	.
CC(C)=CC(=O)OCC(=O)Nc1ccccc1Cl	-	81.5	-	-
COc1ccc(C(=O)NCCCN2CCOCC2)cc1OC	-	65.8	-	-
CSc1ccc(/C=C/C(=O)c2ccc(NC(=O)C(C)C)cc2)cc1	10.3	-	-	-
CCN(CC)c1ccc(NC(=O)c2ccccc2OCC(=O)OC)cc1	-	.	.	.
